13 compounds from ChEMBL document CHEMBL1125399, “Perfluorocarbon-based antidiabetic agents” (1992) can be followed below.

The species entered for assay [1] is Mus musculus. Briefly: Percent plasma glucose concentration of drug treated mice (ob/ob) relative to vehicle control animals. The format is functional. The essentials: (§1)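 Female ob/ob mice, 10 weeks old, fed ad libitum, in groups of 7–11. Dosed po once daily for 4 days in 0.5% methyl cellulose vehicle. Decapitated the next morning; 0.1 mL blood into saline with Trasylol and EDTA; plasma glucose by autoanalyzer. Reciprocal-transformed (y = 160/x) harmonic mean given as % of vehicle. Bonferroni-adjusted comparisons.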

For assay [2], the system named is Mus musculus. The assay can be described thus: Effect on the mean body weight of mice on day 5 (post) of swiss CD-1 mice (charles river), in groups of six dosed orally once per day for 4 days with 50 mg/kg of compound. The assay is classed as functional. Conditions: route oral. In a few lines:
(§2)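 Swiss CD-1 mice (20–25 g) in groups of six; vehicle controls in three cages of three. Compound 50 mg/kg or vehicle (2% Tween 80/saline) given by gavage each afternoon for 4 consecutive days. Body weight taken before dosing (day 1) and on the morning of day 5. Mice were then killed under halothane and heart and liver weighed, per 10 g body weight. Bonferroni t test.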

Assay [3] concerns Mus musculus. Briefly: Effect on the mean heart weight of mice on day 1 (pre) of swiss CD-1 mice (charles river), in groups of six dosed orally once per day for 4 days with 50 mg/kg of compound; expressed as mg/10 g body weight. As to conditions: route oral. The assay is classed as functional.
Assay [4] has as its system Mus musculus. The assay can be described thus: Effect on the mean body weight of mice on day 1 (pre) of swiss CD-1 mice (charles river), in groups of six dosed orally once per day for 4 days with 50 mg/kg of compound. The format is functional. Conditions: route oral. In a few lines:
as §2

The test system of assay [5] is Mus musculus. Briefly: Effect on the mean liver weight of mice on day 1 (pre) of swiss CD-1 mice (charles river), in groups of six dosed orally once per day for 4 days with 50 mg/kg of compound; expressed as mg/10 g body weight. The assay is classed as functional. As to conditions: route oral.
For assay [6], the system named is Mus musculus. The assay can be described thus: Percent plasma glucose concentration of drug treated mice (ob/ob) relative to vehicle control animals following 75 mg/kg administration. The assay is classed as functional. The essentials:
as §1

In assay [7] the test system is Mus musculus. The assay can be described thus: Effect on the mean body weight of mice on day 1 (pre) of swiss CD-1 mice (charles river), in groups of six dosed orally once per day for 4 days with 50 mg/kg of compound; […]. The format is functional. Conditions: route oral.
The test system of assay [8] is Mus musculus. Briefly: Percent plasma glucose concentration of drug treated mice (ob/ob) relative to vehicle control animals was determined at the dose of 75 mg/kg.

`CN(C(=O)C(F)(F)C(F)(F)C(F)(F)C(F)(F)C(F)(F)C(F)(F)C(F)(F)F)c1ccc(Cc2nnnn2C)cc1`: the Activity in the assay filed under Mus musculus [1] stood at 67%. Moreover, the Body weight in the assay with Mus musculus [2] came to 31.1 g; with Mus musculus [4], 29.9 g. In addition, in the assay on Mus musculus [3], the Heart weight is on record as 41 mg 10g-1. Further, in the assay on Mus musculus [5], the Liver weight came out at 0.942 g 10g-1.
Turning to `CCCCCCC(F)(F)C(=O)Nc1ccc(Cc2nn[nH]n2)cc1`, the Body weight in the assay with Mus musculus [2] was found to be 31.7 g; in the assay on Mus musculus [4] it was 30.4 g. In the assay with Mus musculus [3], this compound had a Heart weight of 43 mg 10g-1. The compound further came in with an Activity in the assay on Mus musculus [6] of 80%. For the same compound, the Liver weight with Mus musculus [5] amounted to 0.671 g 10g-1.
For `Cl.Nc1ccc(Cc2nn[nH]n2)cc1`, the Body weight with Mus musculus [7] is on record as 29.8 g; with Mus musculus [2], 30.1 g. Also, in the assay on Mus musculus [3], the Heart weight stood at 43 mg 10g-1. In the assay with Mus musculus [6], this compound registered an Activity of 93%. This compound gave a Liver weight in the assay on Mus musculus [5] of 0.591 g 10g-1.
`O=C(Nc1ccncc1)C(F)(F)C(F)(F)C(F)(F)C(F)(F)C(F)(F)C(F)(F)C(F)(F)F`: the Activity in the assay listed under Mus musculus [1] stood at 66%. Further, the Body weight was determined as 32.4 g in the assay with Mus musculus [2] and 30.7 g in the assay on Mus musculus [4]. The compound also gave a Heart weight in the assay with Mus musculus [3] of 39 mg 10g-1. Also, in the assay with Mus musculus [5], the Liver weight amounted to 1.08 g 10g-1.
For `O=C(Nc1ccc(Cc2nnn(Cc3ccccc3)n2)cc1)C(F)(F)C(F)(F)C(F)(F)C(F)(F)C(F)(F)C(F)(F)C(F)(F)F` the same measures were 68%, 31.4 g, 30.3 g, 41 mg 10g-1 and 0.787 g 10g-1.
Take `O=C(Nc1ccc(Cc2nn[nH]n2)cc1)C(F)(F)C(F)(F)C(F)(F)C(F)(F)C(F)(F)C(F)(F)C(F)(F)F`: the Activity in the assay filed under Mus musculus [1] is 66%. Also, the Body weight in the assay with Mus musculus [2] is 31.4 g; in the assay with Mus musculus [4], 30.5 g. Besides, the Heart weight in the assay on Mus musculus [3] turned out to be 39 mg 10g-1. The Liver weight in the assay with Mus musculus [5] was determined as 1.25 g 10g-1.
In the case of `FC(F)(F)C(F)(F)C(F)(F)C(F)(F)C(F)(F)C(F)(F)C(F)(F)CNc1ccc(Cc2nn[nH]n2)cc1`, the Body weight in the assay with Mus musculus [2] was determined as 31.2 g; in the assay with Mus musculus [4], 30.3 g. The Heart weight in the assay with Mus musculus [3] amounted to 39 mg 10g-1. In addition, the Activity in the assay on Mus musculus [6] was determined as 57%. Moreover, in the assay on Mus musculus [5], the Liver weight stood at 0.856 g 10g-1.
Turning to `CCCCCCCC(=O)NNC(=O)C(F)(F)C(F)(F)C(F)(F)C(F)(F)C(F)(F)C(F)(F)C(F)(F)F`, the Body weight in the assay on Mus musculus [2] and with Mus musculus [4] was 30.6 g throughout. Further, the Heart weight in the assay with Mus musculus [3] turned out to be 37 mg 10g-1. In the assay with Mus musculus [6], this compound showed an Activity of 74%. The compound also yielded a Liver weight with Mus musculus [5] of 1.44 g 10g-1.
For the compound `CCCCN(Cc1ccccc1)C(=O)C(F)(F)C(F)(F)C(F)(F)C(F)(F)C(F)(F)C(F)(F)C(F)(F)F`, the Body weight stood at 31.1 g in the assay on Mus musculus [2] and 30.8 g in the assay with Mus musculus [4]. The compound further registered a Heart weight in the assay with Mus musculus [3] of 40 mg 10g-1. In addition, the Activity in the assay with Mus musculus [6] amounted to 61%. Further, the Liver weight with Mus musculus [5] amounted to 1.18 g 10g-1.
`O=C(N(Cc1ccccc1)c1ccc(Cc2nn[nH]n2)cc1)C(F)(F)C(F)(F)C(F)(F)C(F)(F)C(F)(F)C(F)(F)C(F)(F)C(F)(F)F`: in the assay filed under Mus musculus [1], the Activity is 55%. The Body weight is 31.3 g in the assay on Mus musculus [2] and 29.8 g in the assay with Mus musculus [4]. In the assay with Mus musculus [3], this compound displayed a Heart weight of 39 mg 10g-1. For the same compound, the Liver weight in the assay on Mus musculus [5] was determined as 1.11 g 10g-1.
Regarding `O=C(O)C(F)(F)C(F)(F)C(F)(F)C(F)(F)C(F)(F)C(F)(F)C(F)(F)C(F)(F)F`, in the assay with Mus musculus [6], the Activity is 124%.
Regarding `O=C(O)C(F)(F)C(F)(F)C(F)(F)C(F)(F)F`, in the assay on Mus musculus [6], the Activity was found to be 133%.
As for `O=C(Nc1ccc(Cc2nn[n-]n2)cc1)C(F)(F)C(F)(F)C(F)(F)F.[Na+]`, the Activity with Mus musculus [8] was determined as 67%.
